From ChEMBL document CHEMBL1155267, “Synthesis of novel bioactive derivatives of 3-(4-chlorophenyl)-2-hydrazino-5,6,7,8-tetrahydrobenzo(b)thieno[2,3-d]pyrimidine-4(3H)-ones” (2009)

Key:
Type in all cases: functional
[1] = test system: Mus musculus; experiment: Anticonvulsant activity in Swiss albino mouse assessed as protection against PTZ-induced clonic convulsions at 8 mg/kg, ip administered after 30 mins PTZ challenge measured for 20 mins; settings: route intraperitoneal
Outline: (§1)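 Groups of six mice got the test suspension in 1% CMC i.p. at the stated dose. After 30 min they received aqueous PTZ 85 mg/kg s.c. and were watched for 20 min for clonic convulsions. The result is the percentage of animals protected.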

[2] = test system: Mus musculus; experiment: Anticonvulsant activity in Swiss albino mouse assessed as protection against PTZ-induced clonic convulsions administered after 30 mins PTZ challenge measured for 20 mins
Outline: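 Mice (groups of six) got the test suspension in 1% CMC i.p., then 30 min later aqueous PTZ 85 mg/kg s.c. Clonic convulsions were watched for 20 min. The number of animals protected per group served as the percentage response for calculating ED50.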

[3] = test system: Mus musculus; experiment: Antidepressant activity in Swiss albino mouse at 5 mg/kg, ip after 30 mins by photoactometer method; settings: route intraperitoneal
Outline: (§2)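 Swiss albino mice of either sex, 25–40 g, six per group, acclimatised 10 min. Baseline photoactometer counts were taken over 10 min. Dosing was 5 mg/kg i.p. in 1% CMC, with each group serving as its own control. At 20 and 50 min animals entered the chamber, rested 10 min, then counts were taken for 10 min. % depression = (control − decrease in count)/control ×100. Mean ± SEM, n=6.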

[4] = test system: Mus musculus; experiment: Antidepressant activity in Swiss albino mouse at 5 mg/kg, ip after 60 mins by photoactometer method; settings: route intraperitoneal; outline: as §2
[5] = test system: Mus musculus; experiment: Skeletal muscle relaxant activity in Swiss albino mouse assessed as number of falls form rotarod at 5 mg/kg, ip after 30 mins by rotarod method relative to Diazepam; design: scale not given: the % may be the effect or the level left; settings: route intraperitoneal
Outline: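 Mice 25–40 g, six per group, were dosed at 5 mg/kg in 1% CMC, with each group serving as its own control. Falls per min on the Rotarod were recorded before dosing and 30 min after. % relaxation = (mean increase in falls − mean control)/mean control ×100. Mean ± SEM, n=6.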

[6] = test system: Mus musculus; experiment: Anticonvulsant activity in Swiss albino mouse assessed as protection against PTZ-induced clonic convulsions at 10 mg/kg, ip administered after 30 mins PTZ challenge measured for 20 mins; settings: route intraperitoneal; outline: as §1
[7] = test system: Mus musculus; experiment: Anticonvulsant activity in Swiss albino mouse assessed as protection against PTZ-induced clonic convulsions at 9 mg/kg, ip administered after 30 mins PTZ challenge measured for 20 mins; settings: route intraperitoneal; outline: as §1
[8] = test system: Mus musculus; experiment: Anticonvulsant activity in Swiss albino mouse assessed as protection against PTZ-induced clonic convulsions at 6 mg/kg, ip administered after 30 mins PTZ challenge measured for 20 mins; settings: route intraperitoneal; outline: as §1
[9] = test system: Mus musculus; experiment: Anticonvulsant activity in Swiss albino mouse assessed as protection against PTZ-induced clonic convulsions at 5 mg/kg, ip administered after 30 mins PTZ challenge measured for 20 mins; settings: route intraperitoneal; outline: as §1
[10] = test system: Mus musculus; experiment: Anticonvulsant activity in Swiss albino mouse assessed as protection against PTZ-induced clonic convulsions at 7 mg/kg, ip administered after 30 mins PTZ challenge measured for 20 mins; settings: route intraperitoneal; outline: as §1
[11] = test system: Mus musculus; experiment: Anticonvulsant activity in Swiss albino mouse assessed as protection against PTZ-induced clonic convulsions at 4 mg/kg, ip administered after 30 mins PTZ challenge measured for 20 mins; settings: route intraperitoneal; outline: as §1
[12] = test system: Mus musculus; experiment: Anticonvulsant activity in Swiss albino mouse assessed as protection against PTZ-induced clonic convulsions at 11 mg/kg, ip administered after 30 mins PTZ challenge measured for 20 mins; settings: route intraperitoneal; outline: as §1

SMILES | Activity [1] [%] | ED50 [2] [mg/kg] | Activity [3] [%] | Activity [4] [%] | Activity [5] [%] | Activity [6] [%] | Activity [7] [%] | Activity [8] [%] | Activity [9] [%] | Activity [10] [%] | Activity [11] [%] | Activity [12] [%]
CCc1nnc2n(-c3ccc(Cl)cc3)c(=O)c3c4c(sc3n12)CCCC4 | 33.33 | 8.5 | 71.42 | 83.92 | 105.49 | 100 | 66.66 |  |  |  |  | 
O=c1c2c3c(sc2n2c(S)nnc2n1-c1ccc(Cl)cc1)CCCC3 |  | 5.5 | 81.71 | 90 | 109.62 |  |  | 66.66 | 33.33 | 100 |  | 
Nc1nnc2n(-c3ccc(Cl)cc3)c(=O)c3c4c(sc3n12)CCCC4 | 100 | 6.73 | 82.24 | 88.78 | 107.52 |  |  | 16.66 |  | 66.66 |  | 
CCCc1nnc2n(-c3ccc(Cl)cc3)c(=O)c3c4c(sc3n12)CCCC4 |  | 4.4 | 78.78 | 90.4 | 116.62 |  |  | 100 | 83.33 |  | 16.66 | 
Cc1nnc2n(-c3ccc(Cl)cc3)c(=O)c3c4c(sc3n12)CCCC4 |  | 9.33 | 75.51 | 82.65 | 102.75 | 83.33 | 33.33 |  |  |  |  | 100
CN1C(=O)CN=C(c2ccccc2)c2cc(Cl)ccc21 [DIAZEPAM] |  | 1.18 | 85.43 | 89.32 |  |  |  |  |  |  |  | 
